Measurements reported in ChEMBL document CHEMBL1221267, “Synthesis, in vitro and in vivo evaluation of 3-arylisoquinolinamines as potent antitumor agents” (Bioorg Med Chem Lett, 2010).

Assays:
[1] = test system: SNB-19; assay: Antitumor activity against human SNB19 by sulforhodamine B assay; assay type: functional, cell-based
Method in brief: (§1)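 Human tumour lines from ATCC; growth inhibition by sulforhodamine B staining, absorbance read at 530 nm; IC50 taken as the drug concentration inhibiting cell growth by 50%, calculated by curve fitting.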

[2] = test system: CAKI-1; assay: Antitumor activity against human Caki1 by sulforhodamine B assay; assay type: functional, cell-based; method in brief: as §1
[3] = test system: MDA-MB-231; assay: Antitumor activity against human MDA-MB-231 by sulforhodamine B assay; assay type: functional, cell-based; method in brief: as §1
[4] = test system: PC-3; assay: Antitumor activity against human PC3 by sulforhodamine B assay; assay type: functional, cell-based; method in brief: as §1
[5] = test system: HCT-116; assay: Antitumor activity against human HCT116 by sulforhodamine B assay; assay type: functional, cell-based; method in brief: as §1
[6] = test system: PANC-1; assay: Antitumor activity against human PANC1 by sulforhodamine B assay; assay type: functional, cell-based; method in brief: as §1
[7] = test system: OVCAR-3; assay: Antitumor activity against human OVCAR-3 by sulforhodamine B assay; assay type: functional, cell-based; method in brief: as §1
[8] = test system: SK-MEL-28; assay: Antitumor activity against human SK-MEL-28 by sulforhodamine B assay; assay type: functional, cell-based; method in brief: as §1
[9] = test system: HCT-15; assay: Cell cycle arrest in human HCT15 cells assessed as accumulation at G2/M phase at 1 nM after 48 hrs using propidium iodide staining by flow cytometry; assay type: functional
Method in brief: (§2)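 HCT-15 cells plated at about 10^6 per 100-mm dish, grown 24 h, then given fresh medium with compound. Harvested by trypsinization at 24 h and 48 h, fixed in 70% ethanol, stained with 0.2% NP-40, RNase A (30 µg/ml) and propidium iodide (50 µg/ml) in phosphate–citrate buffer pH 7.2. DNA content by flow cytometry, at least 20,000 cells per analysis.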

[10] = test system: HCT-15; assay: Cell cycle arrest in human HCT15 cells assessed as accumulation at G2/M phase at 1 nM after 24 hrs using propidium iodide staining by flow cytometry; assay type: functional; method in brief: as §2
[11] = test system: HCT-116; assay: Resistant index, ratio of IC50 for paclitacel-resistant human HCT15 cells to IC50 for human HCT116 cells; assay type: functional
Method in brief: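 Index computed as IC50 in HCT-15 divided by IC50 in HCT 116, both from sulforhodamine B growth inhibition with absorbance at 530 nm.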

[12] = test system: HCT-15; assay: Antitumor activity against human paclitaxel-resistant HCT15 by sulforhodamine B assay; assay type: functional, cell-based; method in brief: as §1
[13] = test system: Mus musculus; assay: Toxicity in BALB/c mouse at 10 mg/kg, ip qd thrice a week from day 10 to day 29; assay type: organism-based; design: dose 10 mg/kg, route intraperitoneal; settings: in vivo
Method in brief: (§3)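 Female athymic BALB/c nu/nu mice, six weeks old, carrying subcutaneous right-flank HCT-15 xenografts (1×10^6 cells in 0.2 ml RPMI). Dosed 10 mg/kg/day ip three times weekly, days 10–29, in 5% Cremophor/5% ethanol in PBS; vehicle-only controls. Body weight monitored alongside caliper tumour measurements every 3–5 days.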

[14] = test system: HCT-15; assay: Cell cycle arrest in human HCT15 cells assessed as accumulation at sub-G1 phase at 10 nM after 24 hrs using propidium iodide staining by flow cytometry; assay type: functional; method in brief: as §2
[15] = test system: HCT-15; assay: Antitumor activity against paclitaxel-resistant human HCT15 cells xenografted in BALB/c mouse assessed as tumor growth inhibition at 10 mg/kg, ip qd thrice a week from day 10 to day 29; assay type: functional; settings: HCT-15, ip, route intraperitoneal
Method in brief: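 Female athymic BALB/c nu/nu mice, six weeks old, received 1 × 10^6 paclitaxel-resistant HCT-15 cells in 0.2 ml RPMI subcutaneously in the right flank. Once tumors were in range, mice were assigned to groups. Dosing was 10 mg/kg/day ip in 5% Cremophor plus 5% ethanol in PBS, three times weekly, days 10–29. Tumor diameters were measured by caliper every 3–5 days. Body weight was monitored.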

[16] = test system: HCT-15; assay: Cell cycle arrest in human HCT15 cells assessed as accumulation at G0/G1 phase at 1 nM after 24 hrs using propidium iodide staining by flow cytometry; assay type: functional; method in brief: as §2
[17] = test system: HCT-15; assay: Cell cycle arrest in human HCT15 cells assessed as accumulation at G0/G1 phase at 1 nM after 48 hrs using propidium iodide staining by flow cytometry; assay type: functional; method in brief: as §2
[18] = test system: HCT-15; assay: Cell cycle arrest in human HCT15 cells assessed as accumulation at sub-G1 phase at 10 nM after 48 hrs using propidium iodide staining by flow cytometry; assay type: functional; method in brief: as §2
[19] = test system: HCT-15; assay: Cell cycle arrest in human HCT15 cells assessed as accumulation at sub-G1 phase at 1 nM after 48 hrs using propidium iodide staining by flow cytometry; assay type: functional; method in brief: as §2
[20] = test system: Mus musculus; assay: Toxicity in BALB/c mouse assessed as change in body weight at 10 mg/kg, ip qd thrice a week from day 10 to day 29; assay type: organism-based; design: dose 10 mg/kg, route intraperitoneal; settings: in vivo; method in brief: as §3
[21] = test system: HCT-15; assay: Cell cycle arrest in human HCT15 cells assessed as accumulation at G0/G1 phase at 10 nM after 24 hrs using propidium iodide staining by flow cytometry; assay type: functional; method in brief: as §2
[22] = test system: HCT-15; assay: Cell cycle arrest in human HCT15 cells assessed as accumulation at sub-G1 phase at 1 nM after 24 hrs using propidium iodide staining by flow cytometry; assay type: functional; method in brief: as §2
[23] = test system: HCT-15; assay: Cell cycle arrest in human HCT15 cells assessed as accumulation at S phase at 1 nM after 24 hrs using propidium iodide staining by flow cytometry; assay type: functional; method in brief: as §2
[24] = test system: HCT-15; assay: Cell cycle arrest in human HCT15 cells assessed as accumulation at S phase at 10 nM after 24 hrs using propidium iodide staining by flow cytometry; assay type: functional; method in brief: as §2
[25] = test system: HCT-15; assay: Cell cycle arrest in human HCT15 cells assessed as accumulation at G0/G1 phase at 10 nM after 48 hrs using propidium iodide staining by flow cytometry; assay type: functional; method in brief: as §2
[26] = test system: HCT-15; assay: Cell cycle arrest in human HCT15 cells assessed as accumulation at G2/M phase at 10 nM after 24 hrs using propidium iodide staining by flow cytometry; assay type: functional; method in brief: as §2
[27] = test system: HCT-15; assay: Cell cycle arrest in human HCT15 cells assessed as accumulation at G2/M phase at 10 nM after 48 hrs using propidium iodide staining by flow cytometry; assay type: functional; method in brief: as §2
[28] = test system: HCT-15; assay: Cell cycle arrest in human HCT15 cells assessed as accumulation at S phase at 10 nM after 48 hrs using propidium iodide staining by flow cytometry; assay type: functional; method in brief: as §2

IC50 [1] [nM]	IC50 [2] [nM]	IC50 [3] [nM]	IC50 [4] [nM]	IC50 [5] [nM]	IC50 [6] [nM]	IC50 [7] [nM]	IC50 [8] [nM]	Compound	also measured
57	38	27	48	29	26	25	45	COc1cc(OC)cc(-c2cc3ccc(N(C)C)cc3c(N)n2)c1	–
2200	590	720	2760	1220	2140	910	1620	Cc1ccc2cc(-c3ccccc3F)nc(N)c2c1	–
120	48	51	120	74	79	75	120	Cc1ccc2cc(-c3c(C)cccc3C)nc(N)c2c1	–
380	130	150	250	180	370	230	420	Cc1ccc2cc(-c3ccc4c(c3)OCO4)nc(N)c2c1	–
530	440	210	710	280	690	290	500	Cc1cccc(-c2cc3ccc(C)cc3c(N)n2)c1	–
52	47	30	70	42	58	42	51	COc1ccc(C)c(-c2cc3ccc(C)cc3c(N)n2)c1	–
420	530	250	680	790	540	160	630	COc1cc2cc(-c3c(C)cccc3C)nc(N)c2cc1OC	–
1560	1780	790	2500	2320	2270	580	1120	COc1cc2cc(-c3cccc(C)c3)nc(N)c2cc1OC	–
28	23	21	24	23	18	16	32	Cc1cccc(-c2cc3ccc(N(C)C)cc3c(N)n2)c1.Cl	Ratio IC50 [11]: 0.91; IC50 [12]: 21 nM
250	170	150	230	180	190	140	330	COc1ccc(-c2cc3ccc(N(C)C)cc3c(N)n2)cc1OC	–
94	68	59	190	64	110	71	110	COc1cccc(-c2cc3cc(N(C)C)ccc3c(N)n2)c1	–
1130	350	440	> 3000	670	930	490	800	COc1ccccc1-c1cc2cc(C)ccc2c(N)n1	–
290	130	140	250	190	310	180	340	COc1cccc(-c2cc3cc(C)ccc3c(N)n2)c1	–
2230	750	930	2980	1360	2270	790	1800	COc1ccc(-c2cc3cc(C)ccc3c(N)n2)cc1	–
470	160	180	430	240	380	180	410	COc1cc(OC)cc(-c2cc3cc(C)ccc3c(N)n2)c1	–
1510	460	550	1840	700	1590	570	1070	Cc1ccc2c(N)nc(-c3ccccc3F)cc2c1	–
780	220	320	1010	470	680	510	670	COc1ccccc1-c1cc2ccc(C)cc2c(N)n1	–
260	120	150	240	190	240	150	350	Cc1ccc2c(N)nc(-c3ccccc3C)cc2c1	–
–	–	–	–	–	–	–	–	CC(=O)O[C@H]1C(=O)[C@@]2(C)[C@H]([C@H](OC(=O)c3ccccc3)[C@]3(O)C[C@H](OC(=O)[C@H](O)[C@@H](NC(=O)c4ccccc4)c4ccccc4)C(C)=C1C3(C)C)[C@]1(OC(C)=O)CO[C@@H]1C[C@@H]2O [PACLITAXEL]	Ratio IC50 [11]: 70; inhibition in vivo at 10 mg/kg [15]: 48.8%

Compound	IC50 [1] [nM]	IC50 [2] [nM]	IC50 [3] [nM]	IC50 [4] [nM]	IC50 [5] [nM]	IC50 [6] [nM]	IC50 [7] [nM]	IC50 [8] [nM]	also measured
COc1cccc(-c2cc3ccc(N(C)C)cc3c(N)n2)c1.Cl	32	22	21	19	17	19	14	32	Activity [9]: 17.2%; Activity [10]: 20.2%; Ratio IC50 [11]: 0.88; IC50 [12]: 15 nM; Activity [13]: Non-toxic; Activity [14]: 19.6%; inhibition in vivo at 10 mg/kg [15]: 69.2%; Activity [16]: 50.78%; Activity [17]: 59.52%; Activity [18]: 24.76%; Activity [19]: 3.78%; Activity [20]: Non-toxic; Activity [21]: 62.51%; Activity [22]: 0.9%; Activity [23]: 29.02%; Activity [24]: 21.28%; Activity [25]: 68.67%; Activity [26]: 16.21%; Activity [27]: 12.74%; Activity [28]: 18.59%
